Assay results: ChEMBL document CHEMBL1139876, “Synthesis and study of L-dopa-glutathione codrugs as new anti-Parkinson agents with free radical scavenging properties” (J Med Chem, 2007)
In brackets after ≈: the same amount, converted by molar mass. Activity calls are given as the source filed them. The rule behind the calls is not given here.

What was measured:
Rattus norvegicus [1] = test: Anxiolytic effect in Wistar rat assessed as […] in entries and time spent in open field center at 184.79 mg/kg, po after 1.5 hrs; type: functional, organism-based; parameters: dose 184.79 mg/kg
[2] = Partition coefficient, log P at pH 7.4 by saturation shake flask method; type: physicochemical; settings: octanol/water
Outline: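 log P measured by saturation shake-flask in n-octanol/phosphate buffer, pH 7.4. Concentrations in each layer quantified by C18 reverse-phase HPLC-UV against known standards. Means of three experiments ± SD.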

[3] = Solubility in 0.02 M hydrochloric acid buffer at pH 1.3; type: physicochemical
Outline: (§1)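 Solubility in water and in buffers at pH 1.3, 5.0 and 7.4, determined by HPLC-UV peak areas correlated with known concentrations. Means of three experiments ± SD.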

[4] = Solubility in water; type: physicochemical; outline: as §1
[5] = Solubility in 0.02 M phosphate buffer at pH 7.4; type: physicochemical; outline: as §1
[6] = Solubility in 0.02 M sodium acetate buffer at pH 5.0; type: physicochemical; outline: as §1
[7] = Chemical stability assessed as half life of hydrolysis in 0.02 M hydrochloric acid buffer at pH 1.3; type: physicochemical
Outline: (§2)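 Chemical hydrolysis at 37 °C at pH 1.3, 5.0 and 7.4. Codrug concentration followed over time; Kobs and t1/2 taken by regression from slopes of semilogarithmic concentration–time plots. Means of three experiments ± SD.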

[8] = Chemical stability assessed as half life of hydrolysis in 0.02 M sodium acetate buffer at pH 5.0; type: physicochemical; outline: as §2
[9] = Chemical stability assessed as half life of hydrolysis in 0.02 M phosphate buffer at pH 7.4; type: physicochemical; outline: as §2
[10] = Stability in rat plasma assessed as half life of hydrolysis; type: ADME, cell-free
Outline: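 Enzymatic hydrolysis at 37 °C in 80% human or rat plasma containing 20% 0.02 M phosphate buffer, pH 7.4, monitoring release of L-dopa. Fitted to first-order kinetics to give Kobs and t1/2. Means of three experiments ± SD.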

Homo sapiens = species: Homo sapiens; test: Stability in human plasma assessed as half life of hydrolysis
[11] = Plasma concentration in Wistar rat at 65.46 mg/kg, po after 2 hrs; type: ADME, organism-based; parameters: dose 65.46 mg/kg, route oral
Outline: (§3)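 Plasma L-dopa concentration–time profile in rats after oral administration, with sampling up to 8 h. Mean ± SE; each experiment in triplicate.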

Rattus norvegicus [12] = test: Antioxidant activity assessed as increase in glutathione peroxidase activity in Wistar rat plasma at 184.79 mg/kg, po after 1.5 hrs; type: functional
Outline: (§4)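 Rats dosed by oral gavage; plasma SOD and GPx activities measured 1.5 h after administration, expressed as units/(g Hb). Mean ± SE of five experiments; P < 0.05 vs L-dopa-treated group.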

Rattus norvegicus [13] = test: Antioxidant activity assessed as decrease in SOD activity in Wistar rat plasma at 184.79 mg/kg, po after 1.5 hrs; type: functional; outline: as §4
[14] = Pro-oxidant effect on Fe(2+)/H2O2-induced deoxyribose degradation relative to control; type: functional
Outline: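 Deoxyribose degradation induced by Fe(II)/H2O2 in a medium of deoxyribose, phosphate buffer, EDTA and H2O2 with no enzymatic activity. Compounds tested from 1 to 50 µM.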

Rattus norvegicus [15] = test: Prolongation of plasma […] levels in Wistar rat at 184.79 mg/kg, po after 2 hrs; type: functional; outline: as §3
Rattus norvegicus [16] = test: Induction of sustained release of […] levels in Wistar rat striatum at 184.79 mg/kg, po after 12 hrs; type: functional
Outline: (§5)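 Oral dosing to rats at doses equimolar to L-dopa. Striatal L-dopa and dopamine measured over time by HPLC with electrochemical detection. Mean ± SE; each experiment in triplicate.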

Rattus norvegicus [17] = test: Induction of sustained release of dopamine levels in Wistar rat striatum at 184.79 mg/kg, po after 12 hrs; type: functional; outline: as §5

SMILES | Activity (Rattus norvegicus [1]) | logD [2] | solubility [3] | solubility [4] | solubility [5] | solubility [6] | half-life [7] | half-life [8] | half-life [9] | half-life [10] | half-life (Homo sapiens) | concentration at 2 h [11] | Activity (Rattus norvegicus [12]) | Activity (Rattus norvegicus [13]) | Activity [14] | Activity (Rattus norvegicus [15]) | Activity (Rattus norvegicus [16]) | Activity (Rattus norvegicus [17])
COC(=O)[C@H](CCC(=O)N[C@@H](CS)C(=O)NCC(=O)N[C@H](Cc1ccc(O)c(O)c1)C(=O)OC)NC(C)=O | Active | – | – | – | – | – | – | – | – | – | – | – | – | – | – | – | – | –
N[C@@H](CCC(=O)N[C@@H](CS)C(=O)NCC(=O)N[C@@H](Cc1ccc(O)c(O)c1)C(=O)O)C(=O)O | – | 0.75 | 2150 µg/mL (≈ 4.42 mM) | 1800 µg/mL (≈ 3.7 mM) | 1930 µg/mL (≈ 3.97 mM) | 1670 µg/mL (≈ 3.43 mM) | 28.1 h | 57.3 h | 12.2 h | 2.7 min | 0.252 h | – | – | – | – | – | – | –
N[C@@H](Cc1ccc(O)c(O)c1)C(=O)O [LEVODOPA] | – | – | – | – | – | – | – | – | – | – | – | 83 µg/mL | 795.6 U/g | 203.4 U/g.Hb | Dose-dependent effect | – | – | –
COC(=O)CNC(=O)[C@H](CS)NC(=O)CC[C@H](NC(=O)[C@@H](Cc1ccc(O)c(O)c1)NC(C)=O)C(=O)OC | Active | 0.94 | 2740 µg/mL (≈ 4.92 mM) | 7890 µg/mL (≈ 14.2 mM) | 3990 µg/mL (≈ 7.17 mM) | 3840 µg/mL (≈ 6.9 mM) | 31 h | 69.3 h | 15.1 h | 1.9 min | 0.0783 h | – | 821 U/g.Hb | 200.59 U/g | – | 85 µg/mL | 40 pmol/mg | 40 pmol/kg
COC(=O)[C@H](CCC(=O)N[C@@H](CS)C(=O)NCC(=O)N[C@@H](Cc1ccc(O)c(O)c1)C(=O)OC)NC(C)=O [listing 1 of 2 here] | – | 0.89 | 35100 µg/mL (≈ 63.1 mM) | 27000 µg/mL (≈ 48.6 mM) | 25600 µg/mL (≈ 46.1 mM) | 25500 µg/mL (≈ 45.8 mM) | 20.1 h | 40.8 h | 7.22 h | – | 0.0533 h | – | – | – | – | – | – | –
N[C@H](Cc1ccc(O)c(O)c1)C(=O)N[C@@H](CCC(=O)N[C@@H](CS)C(=O)NCC(=O)O)C(=O)O | – | 0.8 | 550 µg/mL (≈ 1.13 mM) | 320 µg/mL (≈ 0.658 mM) | 460 µg/mL (≈ 0.946 mM) | 690 µg/mL (≈ 1.42 mM) | 40.4 h | 80.1 h | 23.2 h | 4.1 min | 0.222 h | – | – | – | – | – | – | –
COC(=O)[C@H](CCC(=O)N[C@@H](CS)C(=O)NCC(=O)N[C@@H](Cc1ccc(O)c(O)c1)C(=O)OC)NC(C)=O [listing 2 of 2 here] | – | – | – | – | – | – | – | – | – | – | – | – | 847.78 U/g.Hb | 174.86 U/g.Hb | – | 105 µg/mL | 40 pmol/mg | 40 pmol/kg
N[C@@H](CCC(=O)N[C@@H](CS)C(=O)NCC(=O)N[C@H](Cc1ccc(O)c(O)c1)C(=O)O)C(=O)O | – | – | – | – | – | – | – | – | – | – | – | – | – | – | inactive | – | – | –
